For data set [1], the system named is 786‐O and ACHN cells. The data set can be described thus: Wound healing and transwell migration assay. The format is cell-based, human. Summed up:
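Transwell, 8-μm pores: 1 × 10⁴ cells (migration) or 2 × 10⁴ on Matrigel (invasion) in serum-free medium with treatment above complete medium at matching concentration, 24 h. Cells fixed 4% paraformaldehyde, stained .1% crystal violet, counted in 4 random fields. Mean ± SD, 3 experiments.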

Data set [2] deals with E‐cadherin, N‐cadherin, vimentin in 786‐O and ACHN cells. The data set can be described thus: Western blot of EMT‐related proteins. Type of data set: cell-based, human.
A further data set concerns ACHN cells. The data set can be described thus: Cell viability assay. Type of data set: cell-based. As to conditions: Homo sapiens. Summed up:
(§1)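 Cells in RPMI-1640 with 10% FBS, seeded 5 × 10³/well, left overnight. Medium then replaced with test compound at 0, 10, 20, 40, 60, 80 and 100 μmol/L for 24 or 48 h. CCK8 added for 4 h at 37°C; OD read at 490 nm. Mean ± SD of 3 independent experiments.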

In data set [3] the test system is HK‐2 normal renal tubular epithelial cells. The data set can be described thus: Cell viability assay. The note with it: HK‐2, low doses of TQ (less than 60 μmol/L). Type of data set: cell-based, human.
Data set [4] concerns lung metastasis of 786‐O cells. The experiment in a line: Metastatic tumor model, luciferase‐tagged 786‐O cells via tail veins. The format is in vivo, nude mice. As to conditions: vs control. The method, boiled down:
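Male nude mice, 5 weeks old, 19-22 g, received luciferase-tagged 786-O cells by tail vein, then two groups. Dosing was intraperitoneal DMSO (control) or test compound 20 mg/kg every 3 days. At day 30: D-luciferin 150 mg/kg i.p., 10 min wait, chloral hydrate anaesthesia, then bioluminescence imaging. Lung tumours harvested and H&E-stained.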

A further data set relates to 786‐O cells. The data set can be described thus: Cell viability assay. The format is cell-based. The note with it: Homo sapiens. Summed up: as §1
Data set [5] concerns LC3 in 786‐O and ACHN cells. The data set can be described thus: Autophagy detection. Type of data set: cell-based, human. Summed up:
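786-O and ACHN cells pretreated 4 h with AMPK inhibitor (50 μmol/L), then 40 μmol/L test compound 24 h. RIPA lysis with protease/phosphatase inhibitors and PMSF on ice; BCA-normalised; 10%-15% SDS-PAGE, PVDF, 10% milk block 2 h RT; anti-LC3-I/II overnight 4°C, secondary 1 h; ECL detection. Mean ± SD of 3 independent experiments.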

In a further data set the test system is 786‐O xenograft tumors. The experiment in a line: Subcutaneous 786‐O xenograft tumor model. The format is in vivo, nude mice. The method, boiled down:
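Male nude mice, 5 weeks old, 19-22 g, given 1 × 10⁶ 786-O cells s.c. with Matrigel in the right flank. At 100-150 mm³, randomised 5 per group: intraperitoneal DMSO or test compound 20 mg/kg every 3 days. Volume ((length × width²) × .5) and body weight recorded every 3 days. Tumours excised and weighed after 30 days. Mean ± SD.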

Data set [6] relates to 786‐O and ACHN cells. The experiment in a line: Transwell invasion assay. The format is cell-based, human. As to conditions: 0, 20, 40, 60 μmol/L TQ.
Data set [7] deals with AMPK/mTOR signaling pathway in 786‐O and ACHN cells. The experiment in a line: Western blot of AMPK/mTOR signaling pathway. Type of data set: cell-based, human. The note with it: 0, 20, 40, 60 μmol/L TQ, 24 hours. The method, boiled down: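 786-O and ACHN cells exposed 24 h to test compound at 0, 20, 40, 60 μmol/L. RIPA lysis with protease/phosphatase inhibitors and PMSF; BCA-normalised; 10%-15% SDS-PAGE, PVDF, 10% milk block. Probed overnight at 4°C for AMPK, p-AMPK (Thr172), mTOR, p-mTOR (Ser2448), p-S6K (Thr389), LC3; secondary 1 h; ECL. Mean ± SD, 3 independent experiments.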
(A western blot detects proteins with antibodies after separation by electrophoresis.)

The subject of another data set is RCC cells. The experiment in a line: Comparison of TQ with everolimus. Type of data set: cell-based, human. As to conditions: Figure S3.
[8] abbreviates: 3‐MA 5 mmol/L with TQ 40 μmol/L.
[9] abbreviates: TQ 20 mg/kg intraperitoneal every 3 days, 30 days.
Where [10] appears, read: compound C 50 μmol/L pretreatment 4 hours, then TQ 40 μmol/L 24 hours.

Turning to `Cn1cnc(N)c2ncnc1-2` [3‐MA, 3‐methyladenine], the “effect on anti‐migratory ability of TQ” value in the data set with 786‐O and ACHN cells [1] (setting [8]) is “remarkably attenuated”. In data set [2] (setting [8]), the “effect on TQ‐induced MET” value is “abate TQ‐induced MET”.

In general, IC50 refers to the concentration needed to halve the response being measured. Regarding `CC1=CC(=O)C(C(C)C)=CC1=O` [TQ, 2‐methyl‐5‐isopropyl‐1,4‐benzoquinone], the IC50 in the data set on ACHN cells (24 h, read-out: IC50 value, inhibition on cell growth) was found to be 72 µM; in the data set on 786‐O cells (786-0, 24 h, read-out: IC50 value, inhibition on cell growth) it was 55 µM. Moreover, the inhibition at 40 µM was below 20% in the data set on ACHN cells (read-out: inhibitory rate of cell proliferation) and below 20% with 786‐O cells (786-0, read-out: inhibitory rate of cell proliferation). Besides, the “effect on cell growth of normal cells” value in data set [3] is reported as “no significant decrease in cell growth”. The “lung metastasis (bioluminescence)” value in [4] (setting [9]) is “significantly inhibited lung metastasis”. Also, the “number of metastatic nodules in the lungs (H&E)” value in [4] (TQ 20 mg/kg) was “significant decrease in the number of metastatic nodules”. Further, the “LC3 puncta (autophagosomes and autolysosomes)” value in data set [5] (40 μmol/L TQ, 24 hours, vs control group) is “number of both yellow and red puncta increased dramatically”. Also, the “LC3‐II expression” value in data set [5] (western blot, different concentrations of TQ) is on record as “upregulate LC3‐II in a concentration‐dependent manner”. Also, the “tumor growth / tumor weight vs control” value in the data set with 786‐O xenograft tumors (setting [9]) is “TQ inhibited RCC cell growth in vivo”. Moreover, the “expression of E‐cadherin and N‐cadherin in xenograft tumors” value in the data set with 786‐O xenograft tumors (immunohistochemistry and western blot, TQ 20 mg/kg) was “increased expression of E‐cadherin and decreased expression of N‐cadherin”. Moreover, the cancer cell migration entry in the data set on 786‐O and ACHN cells [1] (wound healing 40 μmol/L, transwell 0, 20, 40, 60 μmol/L, 24 hours) was “attenuated cancer cell migration in a time‐dependent and concentration‐dependent manner”. The “expression of EMT markers” value in data set [2] (different concentrations for 24 hours or 40 μmol/L for different times) is recorded as “upregulated epithelial markers (E‐cadherin), while downregulating mesenchymal markers (N‐cadherin, vimentin)”. Further, the “number of invaded cells” value with 786‐O and ACHN cells [6] is “number of invaded cells decreased with the increase of TQ concentration”. Further, the “expression of p‐AMPK” value in [7] is listed as “elevated”. Further, the “expressions of p‐mTOR and p‐S6K” value in data set [7] is listed as “reduced”.

Regarding `c1cc(-c2cnn3cc(-c4ccc(OCCN5CCCCC5)cc4)cnc23)ccn1` [compound C], in data set [5] (setting [10]), the “effect on TQ‐induced LC3” value is “effects of TQ on LC3 could be receded”. Further, the “effect on TQ anti‐migratory and anti‐invasive effects (transwell)” value in the data set with 786‐O and ACHN cells [1] (setting [10]) was “attenuated the migratory and invasive capacities of autophagy induced by TQ”. In addition, the “effect on TQ‐induced MET” value in [2] (setting [10]) was “weakened TQ‐induced MET”.

For the compound `CO[C@H]1C[C@@H]2CC[C@@H](C)[C@@](O)(O2)C(=O)C(=O)N2CCCC[C@H]2C(=O)O[C@H]([C@H](C)C[C@@H]2CC[C@@H](OCCO)[C@H](OC)C2)CC(=O)[C@H](C)/C=C(\C)[C@@H](O)[C@@H](OC)C(=O)[C@H](C)C[C@H](C)/C=C/C=C/C=C/1C` [everolimus], in the data set with RCC cells, the “inhibiting migration and invasion, inducing autophagy and MET, compared with TQ” value is “significantly more potent than TQ”.

(Values after publication PMC6272120 (Cancer Science, 2018).)
